What was measured:
[1] = Metabolic stability in rat liver microsome assessed as compound remaining at 20 uM measured after 32 mins in presence of NADP and GSH by HPLC analysis; assay type: ADME; settings: liver microsomes, read-out: Stability
Method in brief: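 Rat liver microsomes (final 2 mg/mL) in 50 mM phosphate pH 7.4 with 0.3 mM NADP+, 5.3 mM glucose-6-phosphate, G6PDH, 10 mM MgCl2 and 5 mM EDTA. 20 μM compound added at 37 °C. Aliquots at 0, 16 and 32 min were quenched in ice-cold acetonitrile and centrifuged. HPLC peak area at 254/280 nm was expressed relative to 0 min.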

Leishmania braziliensis [2] = assay: Antileishmanial activity against wild type Leishmania braziliensis UA847 promastigotes […] assessed as inhibition of parasite growth incubated for 72 hrs by automatic microtiter plate reader analysis; assay type: functional, organism-based
Method in brief: (§1)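 Promastigotes were grown in Schneider's medium (4 mM glutamine, gentamicin, 10% heat-inactivated FBS, pH 6.9, 27 °C). Cells were seeded at 1.5 × 10^5/well and exposed to a concentration series for 72 h at 27 °C.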

[3] = Cytotoxicity against mouse L929 cells assessed as inhibition of cell growth incubated for 72 hrs by MTS assay; assay type: toxicity, cell-based
Method in brief: (§2)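 Cells in DMEM + 10% heat-inactivated FBS with penicillin/streptomycin at 37 °C, 5% CO2. They were seeded at 1 × 10^4/well and incubated with a concentration series for 72 h at 37 °C. Viability was read by MTS/PMS assay at 490 nm and IC50 derived.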

RAW264.7 = assay: Cytotoxicity against mouse RAW264.7 cells assessed as inhibition of cell growth incubated for 72 hrs by MTS assay; assay type: functional, cell-based; settings: RAW264.7, 72 h; method in brief: as §2
[4] = target: T1, Voltage-gated inwardly rectifying potassium channel KCNH2 (Homo sapiens, UniProt Q12809); assay: Inhibition of human ERG stably overexpressed in HEK293 cells incubated for 30 mins by FLIPR assay; assay type: toxicity, cell-based; settings: human, hek293, 0.5 h; time 30 min
[5] = Metabolic stability in rat liver S9 fraction assessed as compound remaining at 20 uM measured after 32 mins in presence of NADP and GSH by HPLC analysis; assay type: ADME, subcellular; settings: read-out: Stability
Method in brief: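 Rat liver S9 (final 4 mg/mL) in 50 mM phosphate pH 7.4 with NADPH-regenerating system (0.3 mM NADP+, 5.3 mM glucose-6-phosphate, G6PDH), 10 mM MgCl2 and 5 mM EDTA. Pre-warmed 10 min at 37 °C, then 20 μM compound and 5.5 μM GSH added. Samples taken at 0, 16 and 32 min were quenched in ice-cold acetonitrile. HPLC (254/280 nm) peak area was expressed relative to 0 min.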

Leishmania amazonensis [6] = assay: Antileishmanial activity against wild type Leishmania amazonensis LV78 promastigotes […] assessed as inhibition of parasite growth incubated for 72 hrs by automatic microtiter plate reader analysis; assay type: functional, organism-based; method in brief: as §1
Leishmania donovani [7] = assay: Antileishmanial activity against wild type Leishmania donovani HU3 promastigotes […] assessed as inhibition of parasite growth incubated for 72 hrs by automatic microtiter plate reader analysis; assay type: functional, organism-based
Leishmania donovani [8] = assay: Antileishmanial activity against miltefosine resistant Leishmania donovani HU3MILR40 promastigotes […] assessed as inhibition of parasite growth incubated for 72 hrs by automatic microtiter plate reader analysis; assay type: functional, organism-based
Method in brief: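 Promastigote (free parasite) assay: Schneider's Drosophila medium with 4 mM glutamine, 25 μg mL−1 gentamicin, 10% heat-inactivated FBS, pH 6.9, 27 °C. 1.5 × 10^5 promastigotes per well exposed to a concentration series for 72 h at 27 °C.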

Leishmania major = assay: Antileishmanial activity against wild type Leishmania major FV1 promastigotes […] assessed as inhibition of parasite growth incubated for 72 hrs by automatic microtiter plate reader analysis; assay type: functional, organism-based; method in brief: as §1
[9] = Hepatotoxicity against mouse TAMH cells assessed as cell viability at 7.8 to 125 uM incubated for 24 to 48 hrs by MTT assay; assay type: toxicity, cell-based; settings: dose lower 7.8 µM, time lower 24 hrs, dose upper 125 µM, time upper 48 hrs, read-out: Activity
Method in brief: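 TAMH mouse liver cells in FCS-free DMEM/F12 with 5% PANEXIN NTA, 10 mM nicotinamide and gentamicin. Seeded at 20 000/well and attached 24 h at 37 °C, 5% CO2. DMSO-diluted compounds were applied for 24 or 48 h. MTT was added for 4 h, formazan dissolved in DMSO and A570 read. Viability was background-corrected and expressed relative to DMSO controls; mean ± SD, ≥3 experiments.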

[10] = target: T1, Voltage-gated inwardly rectifying potassium channel KCNH2; assay: (§3) Inhibition of human ERG stably overexpressed in HEK293 cells assessed as remaining activity at 6 uM incubated for 30 mins by FLIPR assay; assay type: toxicity, cell-based; settings: hek293, 0.5 h, 6 µM
Method in brief: (§4)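 HEK-293 cells stably expressing hERG, seeded at 60 000/well and grown 24 h. Compounds were added in DMSO (final 0.5%) and incubated 30 min in the dark. After 20 s baseline, Tl+ stimulus (3 mM) was added and fluorescence (ex 485/em 535 nm) recorded for 2.5 min.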

[11] = Hepatotoxicity against human HepG2 cells assessed as cell viability at 125 uM incubated for 48 hrs by MTT assay; assay type: toxicity, cell-based; settings: HepG2 cells, read-out: Activity
Method in brief: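 HEP-G2 cells in RPMI 1640 + 10% heat-inactivated FBS, penicillin/streptomycin. Seeded at 15 000/well and attached 24 h at 37 °C, 5% CO2. Compounds were serially diluted in DMSO, with 24 or 48 h exposure. MTT (2.5 mg/mL solution) was added for 4 h, formazan dissolved in DMSO and A570 read. Viability was background-corrected against DMSO-treated cell controls; mean ± SD, ≥3 experiments.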

hERG (KCNH2) = hERG (KCNH2) (Homo sapiens, UniProt Q12809); assay: as §3; assay type: toxicity, cell-based; settings: HEK293 cells stably overexpressing hERG, read-out: Activity; method in brief: as §4
[12] = Cytotoxicity against mouse peritoneal macrophage assessed as inhibition of cell growth incubated for 72 hrs by giemsa staining based analysis; assay type: toxicity; settings: peritoneal macrophages
Leishmania amazonensis [13] = assay: Antileishmanial activity against wild type Leishmania amazonensis LV78 amastigotes infected in mouse peritoneal macrophage assessed as inhibition of parasite growth incubated for 72 hrs by giemsa staining based analysis; assay type: functional, organism-based
Method in brief: (§5)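 Mouse peritoneal macrophages (1 × 10^5/well on coverslips, DMEM + 10% heat-inactivated FBS, penicillin/streptomycin) adhered overnight at 37 °C, 5% CO2. They were infected overnight with late-log promastigotes at a 20:1 parasite:macrophage ratio. Cells were then treated with compound for 72 h at 37 °C and Giemsa-stained. Amastigotes per 100 macrophages were counted to derive IC50; mean ± SD of 3–4 independent experiments.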

Leishmania braziliensis [14] = assay: Antileishmanial activity against wild type Leishmania braziliensis UA847 amastigotes infected in mouse peritoneal macrophage assessed as inhibition of parasite growth incubated for 72 hrs by giemsa staining based analysis; assay type: functional, organism-based; method in brief: as §5
Leishmania donovani [15] = assay: Antileishmanial activity against wild type Leishmania donovani HU3 amastigotes infected in mouse peritoneal macrophage assessed as inhibition of parasite growth incubated for 72 hrs by giemsa staining based analysis; assay type: functional, organism-based
Method in brief: (§6)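 Mouse peritoneal macrophages in DMEM + 10% heat-inactivated FBS, penicillin/streptomycin; 1 × 10^5 cells per well on coverslips, adhered overnight at 37 °C, 5% CO2, non-adherent cells washed off. Infected overnight with late-log promastigotes at parasite:macrophage 40:1. Compound exposure 72 h at 37 °C; Giemsa stain, amastigotes per 100 macrophages counted, IC50 derived; means ± SD of 3–4 independent experiments.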

Leishmania donovani [16] = assay: Antileishmanial activity against miltefosine resistant Leishmania donovani HU3MILR40 amastigotes infected in mouse peritoneal macrophage assessed as inhibition of parasite growth incubated for 72 hrs by giemsa staining based analysis; assay type: functional, organism-based; method in brief: as §6

Sequence of hERG (KCNH2) (Q12809 whole entry): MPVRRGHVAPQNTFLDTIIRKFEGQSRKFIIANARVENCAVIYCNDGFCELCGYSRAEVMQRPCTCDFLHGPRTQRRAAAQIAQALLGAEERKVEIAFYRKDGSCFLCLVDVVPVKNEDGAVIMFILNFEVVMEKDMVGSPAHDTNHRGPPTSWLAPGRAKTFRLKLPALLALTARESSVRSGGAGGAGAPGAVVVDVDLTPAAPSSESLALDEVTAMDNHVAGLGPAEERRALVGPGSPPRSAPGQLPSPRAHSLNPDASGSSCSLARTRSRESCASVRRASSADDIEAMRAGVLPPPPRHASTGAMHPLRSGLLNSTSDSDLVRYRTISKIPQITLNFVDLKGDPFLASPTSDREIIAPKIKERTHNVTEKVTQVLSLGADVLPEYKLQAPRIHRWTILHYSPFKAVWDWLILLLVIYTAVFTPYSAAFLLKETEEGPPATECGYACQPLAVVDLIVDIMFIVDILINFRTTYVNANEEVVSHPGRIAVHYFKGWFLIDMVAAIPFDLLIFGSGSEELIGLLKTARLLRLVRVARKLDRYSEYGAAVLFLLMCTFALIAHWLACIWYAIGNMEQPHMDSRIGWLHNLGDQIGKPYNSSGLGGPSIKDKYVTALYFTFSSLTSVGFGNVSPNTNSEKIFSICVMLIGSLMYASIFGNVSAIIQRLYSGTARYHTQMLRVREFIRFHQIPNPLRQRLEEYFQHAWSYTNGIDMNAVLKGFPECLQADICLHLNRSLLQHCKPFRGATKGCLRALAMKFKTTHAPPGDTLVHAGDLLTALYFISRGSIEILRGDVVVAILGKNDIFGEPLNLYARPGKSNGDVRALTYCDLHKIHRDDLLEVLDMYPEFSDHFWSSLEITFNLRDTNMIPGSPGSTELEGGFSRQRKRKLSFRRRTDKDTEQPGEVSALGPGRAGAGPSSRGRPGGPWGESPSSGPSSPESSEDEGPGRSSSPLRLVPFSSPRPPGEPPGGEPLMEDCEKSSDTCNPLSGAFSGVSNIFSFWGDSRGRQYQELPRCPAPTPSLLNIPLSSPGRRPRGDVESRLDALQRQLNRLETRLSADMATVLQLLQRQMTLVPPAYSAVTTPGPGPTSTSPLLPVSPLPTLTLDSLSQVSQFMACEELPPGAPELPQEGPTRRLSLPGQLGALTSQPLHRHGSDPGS
T1 sequence (Q12809 whole entry): as above

Row | SMILES | remaining at 32 min, 20 µM [1] [%] | IC50 (Leishmania braziliensis [2]) [µM] | IC50 at 72 h [3] [µM] | IC50 (RAW264.7) [µM] | IC25 [4] [µM] | remaining at 32 min, 20 µM [5] [%] | IC50 (Leishmania amazonensis [6]) [µM] | IC50 (Leishmania donovani [7]) [µM] | IC50 (Leishmania donovani [8]) [µM] | IC50 (Leishmania major) [µM] | viability at up to 125 µM [9] [%] | inhibition (INH) [10] | viability at 48 h, 125 µM [11] [%] | activity at 0.5 h, 6 µM (hERG (KCNH2)) [%] | IC50 at 72 h [12] [µM] | IC50 (Leishmania amazonensis [13]) [µM] | IC50 (Leishmania braziliensis [14]) [µM] | IC50 (Leishmania donovani [15]) [µM] | IC50 (Leishmania donovani [16]) [µM]
1 | COc1ccc(Cn2ccn3cc([N+](=O)[O-])nc3c2=O)cc1 | 100 | > 20 | > 100 | > 100 | > 2 | 100 | > 20 | > 12.4 | > 18.5 | 6.9 | > 50 |  |  |  |  |  |  |  | 
2 | C[S+]([O-])c1ccc(C(=O)Nc2ccc3c(c2)B(O)OC3(C)C)cc1 (configuration not stated) | 95.2 | > 20 | > 100 | > 100 | 25.7 | 100 | > 20 | > 16.8 | > 20 | > 20 | > 50 | Not_active | 54.2 |  |  |  |  |  | 
3 | Cn1c([N+](=O)[O-])cnc1C(=O)N1CCS(=O)(=O)CC1 | 100 | 12.2 | > 100 | > 100 | > 6.2 | 100 | 13.3 | 7.5 | 13.7 | 3.4 | > 50 |  |  |  |  |  |  |  | 
4 | CSc1ccc(Cn2ccn3cc([N+](=O)[O-])nc3c2=O)cc1 | 93.1 | > 20 | > 57.5 | 48.1 | > 2 | 100 | > 20 | > 16.6 | > 20 | 8.9 | > 50 |  |  |  |  |  |  |  | 
5 | CSc1ccc(C(=O)Nc2ccc3c(c2)B(O)OC3(C)C)cc1 | 8 | 4.4 | > 100 | 73.6 | > 6.2 | 61.3 | 3.6 | 11.9 | 15.4 | 3.9 | > 50 |  | 54 | 66 | > 100 | > 10 | > 10 | > 10 | > 10
6 | Cn1c([N+](=O)[O-])cnc1COc1ccc(S(C)(=N)=O)cc1 (configuration not stated) | 100 | 9.6 | > 100 | > 100 | > 100 | 100 | 14.6 | 12.2 | 12.3 | 2.7 | > 50 | Not_active |  |  |  |  |  |  | 
7 | Cn1c([N+](=O)[O-])cnc1CCc1ccc(S(C)(=N)=O)cc1 (configuration not stated) | 100 | > 20 | > 100 | > 100 | 49.4 | 100 | > 20 | > 20 | > 20 | 11.8 | > 50 |  |  |  |  |  |  |  | 
8 | Cn1c([N+](=O)[O-])cnc1C(=O)Nc1ccc(F)cc1C(F)(F)F | 100 | 2.3 | > 100 | > 100 | > 6.2 | 100 | 4.5 | 8.1 | 12.2 | 1.2 | > 50 |  |  |  | > 100 | > 10 | > 10 | > 10 | > 10
9 | CSc1ccc(NC(=O)c2ncc([N+](=O)[O-])[nH]2)cc1 | 18.4 | > 20 | 84.7 | > 68.7 | > 12.5 | 68.2 | > 20 | > 20 | > 13.9 | > 20 | 56 | Not_active |  |  |  |  |  |  | 
10 | CSc1ccc(NC(=O)c2ncc([N+](=O)[O-])n2C)cc1 | 0 | > 20 | > 100 | > 100 | > 3.1 | 6.9 | > 20 | > 20 | > 20 | 6.5 | > 50 |  |  |  |  |  |  |  | 
11 | CS(=O)(=O)c1ccc(OCC2Cn3cc([N+](=O)[O-])nc3O2)cc1 (configuration not stated) | 100 | > 20 | > 100 | > 100 | 15.2 | 100 | > 20 | > 20 | 4.5 | > 20 | > 50 |  |  |  |  |  |  |  | 
12 | CSc1ccc(CCc2ncc([N+](=O)[O-])n2C)cc1 | 0 | 17.5 | > 100 | > 91.7 | 9.8 | 47.5 | 27.2 | 12.5 | 7.1 | 9.1 | > 50 |  |  | 64 |  |  |  |  | 
13 | CSc1ccc(OCc2ncc(C#N)n2C)cc1 | 8.2 | > 20 | > 100 | > 99.8 | 27.1 | 82.6 | > 20 | > 20 | > 20 | > 20 | > 50 |  |  |  |  |  |  |  | 
14 | CSc1ccc(NCc2ncc([N+](=O)[O-])n2C)cc1 | 0 | > 20 | > 100 | > 100 | 3.1 | 73.4 | > 20 | > 20 | 11.9 | 9.5 | > 50 |  |  | 48 |  |  |  |  | 

Source: ChEMBL document CHEMBL6134787, “Fexinidazole optimization: enhancing anti-leishmanial profile, metabolic stability and hERG safety” (RSC Med Chem, 2024)
